Laboratory results published in EPA's CvTdb concentration-time database.

Assays:
[1] = test system: rat; experiment: amount in urine after dosing (umol); conditions: inhalation, duration: 4 hr, F344 (Harlan Winkelmann)
[2] = test system: Rat; experiment: concentration in brain after dosing; conditions: 192 h; dosed: Perfluorohexane-1-sulphonic acid – potassium salt; 16 mg/kg; oral; Female; F344
[3] = test system: Rat; experiment: concentration in liver after dosing; conditions: 528 h; dosed: Perfluorohexane-1-sulphonic acid – potassium salt; 16 mg/kg; oral; Female; F344
[4] = test system: Rat; experiment: concentration in plasma after dosing; conditions: 40 h; dosed: Pyridine; 100 mg/kg; oral; Male; F344
[5] = test system: Rat; experiment: concentration in plasma after dosing; conditions: dosed: Pyridine, 25 mg/kg, oral, Male, F344
[6] = test system: Mouse; experiment: concentration in plasma after dosing; conditions: dosed: 2,4-Dichlorophenoxyacetic acid, 2.0 mg/kg, oral, Male, B6C3F1
[7] = test system: Hamster; experiment: concentration in plasma after dosing; conditions: dosed: 2,4-Dichlorophenoxyacetic acid, 2.0 mg/kg, oral, Male, Syrian Golden
How it was run: (§1)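 Data points giving concentration or amount against time came from published in vivo toxicokinetic studies and from two structured collections. PubMed searching, classifier screening and manual review located the studies. Most points were digitised from plot screenshots using WebPlotDigitizer, the rest were copied from tables, and all keep their reported units.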

[8] = test system: Hamster; experiment: concentration in plasma after dosing; conditions: dosed: 2,4-Dichlorophenoxyacetic acid, 8.0 mg/kg, oral, Male, Syrian Golden
How it was run: as §1

[9] = test system: Mouse; experiment: concentration in plasma after dosing; conditions: dosed: 2,4-Dichlorophenoxyacetic acid, 2.0 mg/kg, oral, Male, B6C3F1; remark: listed apart in the source
[10] = test system: Rat; experiment: concentration in plasma after dosing; conditions: 4 h; dosed: 2-Hydroxy-4-methoxybenzophenone; 500 mg/kg; oral; Male; F344
[11] = test system: Mouse; experiment: concentration in plasma after dosing; conditions: 3 h; dosed: 2-Hydroxy-4-methoxybenzophenone; 50 mg/kg; iv; Male; B6C3F1
[12] = test system: Mouse; experiment: concentration in plasma after dosing; conditions: 10 min; dosed: 2-Hydroxy-4-methoxybenzophenone; 500 mg/kg; oral; Male; B6C3F1
[13] = test system: Mouse; experiment: concentration in plasma after dosing; conditions: 3 h; dosed: 2-Hydroxy-4-methoxybenzophenone; 250 mg/kg; oral; Male; B6C3F1
[14] = test system: Rat; experiment: concentration in brain after dosing; conditions: 6 h; dosed: alpha-Thujone; 25 mg/kg; oral; Male; Harlan Sprague Dawley
[15] = test system: Rat; experiment: concentration in brain after dosing; conditions: 0.5 h; dosed: alpha-Thujone; 50 mg/kg; oral; Female; Harlan Sprague Dawley
[16] = test system: Rat; experiment: concentration in plasma after dosing; conditions: 1.5 h; dosed: alpha-Thujone; 25 mg/kg; oral; Male; Harlan Sprague Dawley
[17] = test system: Rat; experiment: concentration in plasma after dosing; conditions: 6 h; dosed: alpha-Thujone; 50 mg/kg; oral; Female; Harlan Sprague Dawley
[18] = test system: Rat; experiment: concentration in plasma after dosing; conditions: 6 h; dosed: alpha-Thujone; 25 mg/kg; oral; Male; Harlan Sprague Dawley
[19] = test system: Rat; experiment: concentration in plasma after dosing; conditions: 0.5 h; dosed: alpha-Thujone; 25 mg/kg; oral; Male; Harlan Sprague Dawley
[20] = test system: Rat; experiment: concentration in plasma after dosing; conditions: 12 h; dosed: alpha-Thujone; 25 mg/kg; oral; Male; Harlan Sprague Dawley
[21] = test system: Rat; experiment: concentration in plasma after dosing; conditions: 0.5 h; dosed: Primidone; 130 mg/kg; oral; Male; Harlan Sprague Dawley

CC(C)(O)CO [2-methyl-1,2-propanediol]
[1]
Conditions	amount in urine
5.902 h, dosed: ethyl tert-butyl ether, 4.5 ppm	0.0942
5.941 h, dosed: methyl tert-butyl ether, 38.7 ppm	1.91
5.99 h, dosed: ethyl tert-butyl ether, 40.6 ppm	0.962
11.87 h, dosed: ethyl tert-butyl ether, 4.5 ppm	0.122
11.94 h, dosed: methyl tert-butyl ether, 38.7 ppm	1.17
11.96 h, dosed: ethyl tert-butyl ether, 40.6 ppm	0.855
11.97 h, dosed: methyl tert-butyl ether, 4.5 ppm	0.56
17.81 h, dosed: ethyl tert-butyl ether, 4.5 ppm	0.0535
17.95 h, dosed: methyl tert-butyl ether, 38.7 ppm	0.268
18.01 h, dosed: ethyl tert-butyl ether, 40.6 ppm	0.254
18.01 h, dosed: methyl tert-butyl ether, 4.5 ppm	0.155
23.76 h, dosed: ethyl tert-butyl ether, 4.5 ppm	0.0171
23.93 h, dosed: methyl tert-butyl ether, 38.7 ppm	0.126
23.95 h, dosed: methyl tert-butyl ether, 4.5 ppm	0.0371
23.96 h, dosed: ethyl tert-butyl ether, 40.6 ppm	0.0668
29.72 h, dosed: ethyl tert-butyl ether, 4.5 ppm	0.015
29.91 h, dosed: methyl tert-butyl ether, 38.7 ppm	0.0631
29.93 h, dosed: ethyl tert-butyl ether, 40.6 ppm	0.0668
29.96 h, dosed: methyl tert-butyl ether, 4.5 ppm	0.023

O=S(=O)([O-])C(F)(F)C(F)(F)C(F)(F)C(F)(F)C(F)(F)C(F)(F)F.[K+] [Perfluorohexane-1-sulphonic acid – potassium salt]
Conditions	concentration in brain [ng/g]	concentration in liver [ng/g]
[2]	929	–
[3]	–	29800

c1ccncc1 [Pyridine]
Conditions	concentration in plasma [ng/mL]
[4]	20000

[5]
Conditions	concentration in plasma [ng/mL]
0.5 h	18700
6 h	16200

O=C(O)COc1ccc(Cl)cc1Cl [2,4-Dichlorophenoxyacetic acid]
concentration in plasma [ng/mL]
Conditions	0.25 h	0.5 h	1 h	2 h	2.5 min	3 h	5 min	10 min
[6]	6770	6600	–	2620	6530	483	7270	7510
[7]	6170	–	492	1870	146	–	4920	1970
[8]	4060	1230	1030	511	2380	–	9420	–
[9]	3740	8570	–	2400	2790	929	–	4900

O=C(c1ccccc1)c1ccc(O)cc1O [2,4-Dihydroxybenzophenone]
Conditions	concentration in plasma [ng/mL]
[10]	124
[11]	202
[12]	856
[13]	316

CC(C)[C@]12CC(=O)[C@H](C)[C@H]1C2 [alpha-Thujone]
Conditions	concentration in brain [ng/g]	concentration in plasma [ng/mL]
[14]	117	–
[15]	878	–
[16]	–	186
[17]	–	162
[18]	–	68.6
[19]	–	324
[20]	–	11.3

CCC1(c2ccccc2)C(=O)NCNC1=O [Primidone]
Conditions	concentration in plasma [ng/mL]
[21]	47900
